# Key:
# [1] = biological target: T1, 3-oxo-5-alpha-steroid 4-dehydrogenase 1 (Homo sapiens) (UniProt P18405); assay: Inhibition of Steroid 5-alpha-reductase type I of human DU 145 prostatic tumor cell line, at 10 uM
# T1 sequence (whole entry): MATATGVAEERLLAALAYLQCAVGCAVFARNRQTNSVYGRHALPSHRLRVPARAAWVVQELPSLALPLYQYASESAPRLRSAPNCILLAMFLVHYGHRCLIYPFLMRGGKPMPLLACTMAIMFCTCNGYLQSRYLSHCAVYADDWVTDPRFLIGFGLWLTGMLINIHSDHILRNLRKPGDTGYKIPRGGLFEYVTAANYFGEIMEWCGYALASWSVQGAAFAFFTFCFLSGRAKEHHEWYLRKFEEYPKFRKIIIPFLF
# Outline: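 Intact DU145 cells (type 1 source) seeded at 180 000/well and left to adhere overnight. Compound added in DMSO to complete medium, then 6 h at 37 °C in 5% CO2 with [³H]androstenedione, 5 nM. Medium extracted twice with ether, steroids separated by radio-HPLC. Product formed expressed as % of triplicate no-inhibitor controls; screened at 10 μM.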
# [2] = biological target: T2, 3-oxo-5-alpha-steroid 4-dehydrogenase 2 (Homo sapiens, UniProt P31213); assay: Inhibition of Steroid 5-alpha-reductase type 2 from human benign prostatic hyperplasia (BPH) tissue
# T2 sequence (P31213 whole entry): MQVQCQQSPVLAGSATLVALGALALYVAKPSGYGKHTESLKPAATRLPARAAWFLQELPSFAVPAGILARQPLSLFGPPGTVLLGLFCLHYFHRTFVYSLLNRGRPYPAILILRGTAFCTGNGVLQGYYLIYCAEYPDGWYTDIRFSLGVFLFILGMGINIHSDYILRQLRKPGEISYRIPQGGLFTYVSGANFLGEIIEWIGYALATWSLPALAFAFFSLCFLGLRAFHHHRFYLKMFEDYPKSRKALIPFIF
# Outline: (§1)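 Human BPH prostate 105000g pellet (nuclei, mitochondria, microsomes) prepared in citrate buffer pH 5.5. Incubation of about 125 μg protein for 30 min at 37 °C in 40 mM citrate pH 5.5 with 100 μM NADPH, 0.21 μM [1,2-³H]testosterone and 2% DMSO. Reaction stopped with NaOH, steroids extracted with ether, T/DHT separated by radio-HPLC. Single 10 μM test or IC50; duplicates.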
# [3] = biological target: T3, 3-oxo-5-alpha-steroid 4-dehydrogenase 1 (Rattus norvegicus, UniProt P24008); assay: Inhibition of Steroid 5-alpha-reductase type I from rat ventral prostate (RVP); type: tissue-based, Prostate gland
# T3 sequence (P24008 whole entry): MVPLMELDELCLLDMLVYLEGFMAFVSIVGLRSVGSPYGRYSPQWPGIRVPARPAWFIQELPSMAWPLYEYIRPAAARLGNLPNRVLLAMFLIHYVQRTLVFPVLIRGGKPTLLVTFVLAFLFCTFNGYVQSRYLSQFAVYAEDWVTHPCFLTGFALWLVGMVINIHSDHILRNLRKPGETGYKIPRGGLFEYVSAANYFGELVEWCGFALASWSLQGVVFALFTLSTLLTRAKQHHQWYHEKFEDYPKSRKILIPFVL
# Outline: (§2)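 Rat ventral prostate 105000g pellet made in 20 mM phosphate pH 6.6 with […] and 1 mM DTT at 0–4 °C. About 250 μg protein incubated 30 min at 37 °C in 40 mM phosphate pH 6.6 with 200 μM NADPH, 0.21 μM [1,2-³H]testosterone and 2% DMSO. Ether extraction, radio-HPLC of T and DHT. % inhibition at 10 μM or IC50; duplicates.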
# [4] = biological target: T4, 3-oxo-5-alpha-steroid 4-dehydrogenase 2 (Rattus norvegicus, UniProt P31214); assay: (§3) Inhibition of Steroid 5-alpha-reductase type 2 of rat ventral prostate (RVP); type: tissue-based, Prostate gland
# T4 sequence (P31214 whole entry): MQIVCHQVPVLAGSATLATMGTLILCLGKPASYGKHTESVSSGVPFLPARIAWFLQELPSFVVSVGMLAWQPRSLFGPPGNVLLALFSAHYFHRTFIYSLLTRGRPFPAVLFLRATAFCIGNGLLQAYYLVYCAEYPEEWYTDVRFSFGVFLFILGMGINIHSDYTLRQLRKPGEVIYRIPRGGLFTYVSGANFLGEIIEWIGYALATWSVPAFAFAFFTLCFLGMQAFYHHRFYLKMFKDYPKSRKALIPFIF
# Outline: (§4)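 Type 2 source: rat ventral prostate homogenized in citrate buffer pH 5.5, 105000g pellet. About 250 μg protein incubated 30 min at 37 °C in 40 mM citrate pH 5.5 with 200 μM NADPH, 0.21 μM [1,2-³H]testosterone and 2% DMSO. NaOH stop, ether extraction, radio-HPLC of T/DHT. Result given as % inhibition at 10 μM or IC50, run in duplicate.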
# Rattus norvegicus [5] = assay: In vivo ventral prostate weights in juvenile castrated rats treated with testosterone propionate (1 mg/kg); type: functional, Prostate gland
# Outline: (§5)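 Male rats castrated at 21 days old by scrotal incision under ether anaesthesia; eight groups of eight. One week later, testosterone propionate 1 mg/kg and test agent or vehicle in oil given once daily for 4 days. Testosterone and test agent were given by separate sc injections, or the test agent was given orally. Test doses 11.3–12.2 mg/kg, 10 times equimolar to finasteride 1 mg/kg.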
# [6] = biological target: T5, 3-oxo-5-alpha-steroid 4-dehydrogenase 2 (Homo sapiens) (UniProt P31213); assay: Percent of inhibition against Steroid 5-alpha-reductase type 2 of human uM; conditions: concentration not given here; outline: as §1
# T5 sequence (whole entry): T2 sequence (P31213 whole entry)
# [7] = biological target: T6, 3-oxo-5-alpha-steroid 4-dehydrogenase 1 (Rattus norvegicus) (UniProt P24008); assay: Inhibition of Steroid 5-alpha-reductase type I of rat ventral prostate (RVP); type: tissue-based; parameters: concentration or dose not given beside the values; conditions: Prostate gland, concentration not given here; outline: as §2
# T6 sequence (whole entry): T3 sequence (P24008 whole entry)
# [8] = biological target: T7, 3-oxo-5-alpha-steroid 4-dehydrogenase 2 (Rattus norvegicus) (UniProt P31214); assay: as §3; parameters: concentration or dose not given beside the values; conditions: Prostate gland, concentration not given here; outline: as §4
# T7 sequence (whole entry): T4 sequence (P31214 whole entry)
# [9] = biological target: T5, 3-oxo-5-alpha-steroid 4-dehydrogenase 2 (Homo sapiens); assay: Percent of inhibition at 10 benign prostatic hyperplasia (BPH) tissue; conditions: concentration not given here; outline: as §1
# [10] = biological target: 3-oxo-5-alpha-steroid 4-dehydrogenase 2 (Homo sapiens, UniProt P31213); assay: In vitro inhibitory activity against Steroid 5-alpha-reductase type 2 of human benign prostatic hyperplasia (BPH) tissue; outline: as §1
# Rattus norvegicus [11] = assay: In vivo ventral prostate weights in juvenile castrated rats treated with testosterone propionate (11.3 mg/kg) compound, by subcutaneous administration; type: functional, Prostate gland; outline: as §5
# Rattus norvegicus [12] = assay: Mean percentage of inhibition of the T-induced hypertrophic response was calculated according to the equation %inhibition = 100 x (Ct-D)/(Ct-Cc) at a dose 12.2 mg/kg by subcutaneous administration; type: functional; conditions: sc; outline: as §5
# [13] = biological target: T3, 3-oxo-5-alpha-steroid 4-dehydrogenase 1; assay: In vitro inhibitory activity against Steroid 5-alpha-reductase type I of rat ventral prostate (RVP); type: tissue-based, Prostate gland; outline: as §2
# Rattus norvegicus [14] = assay: Mean percentage of inhibition of the T-induced hypertrophic response was calculated according to the equation %inhibition = 100 x (Ct-D)/(Ct-Cc) at a dose 1 mg/kg by subcutaneous administration; type: functional; conditions: sc; outline: as §5
# Rattus norvegicus [15] = assay: In vivo ventral prostate weights in juvenile castrated rats treated with testosterone propionate (11.3 mg/kg) + compound, by subcutaneous administration; type: functional, Prostate gland
# Rattus norvegicus [16] = assay: In vivo ventral prostate weights in juvenile castrated rats treated with testosterone propionate (11.3 mg/kg) compound, by oral administration; type: functional, Prostate gland; outline: as §5
# Rattus norvegicus [17] = assay: Mean percentage of inhibition of the T-induced hypertrophic response was calculated according to the equation %inhibition = 100 x (Ct-D)/(Ct-Cc) at a dose 11.3 mg/kg by oral administration; type: functional; outline: as §5
# Rattus norvegicus [18] = assay: Mean percentage of inhibition of the T-induced hypertrophic response was calculated according to the equation %inhibition = 100 x (Ct-D)/(Ct-Cc) at a dose 11.3 mg/kg by subcutaneous administration; type: functional; conditions: sc; outline: as §5
# Rattus norvegicus [19] = assay: Mean percentage of inhibition of the T-induced hypertrophic response was calculated according to the equation %inhibition = 100 x (Ct-D)/(Ct-Cc) at a dose 11.8 mg/kg by subcutaneous administration; type: functional; conditions: sc; outline: as §5
SMILES,inhibition [1] [%],IC50 [2] [nM],IC50 [3] [nM],IC50 [4] [nM],inhibition [7] [%],inhibition [8] [%],further results
O=C(O)c1ccc(C=C2CCN(C(=O)C(C3CCCCC3)C3CCCCC3)CC2)c(F)c1 [listing 1 of 2 here],12,,,,,,
O=C(O)c1ccc(C=C2CCN(C(=O)C(c3ccccc3)c3ccccc3)CC2)cc1,26,530,3400,370,,,
CCC(=O)O[C@H]1CC[C@H]2[C@@H]3CCC4=CC(=O)CC[C@]4(C)[C@H]3CC[C@]12C [TESTOSTERONE PROPIONATE],,,,,,,Weight (Rattus norvegicus [5]): 41.6 (mg of prostate) (100g of body weight)-1
O=C(O)Cc1ccc(C=C2CCN(C(=O)C(C3CCCCC3)C3CCCCC3)CC2)c(F)c1 [listing 1 of 2 here],,7,3200,38,,,
O=C(O)c1ccc(C=C2CCN(C(=O)C(C3CCCCC3)C3CCCCC3)CC2)cc1 [listing 1 of 2 here],,60,,80,,,
O=C(O)c1ccc(C=C2CCN(C(=O)C34CC5CC(CC(C5)C3)C4)CC2)c(F)c1,20,210,2700,3500,,,
O=C(O)c1ccc(OC2CCN(C(=O)N(c3ccccc3)c3ccccc3)CC2)cc1,10,,,,53,50,inhibition [6]: 68%
O=C(O)c1ccc(C=C2CCN(C(=O)N(c3ccccc3)c3ccccc3)CC2)cc1,22,830,540,690,,,
COc1cc(C(=O)O)ccc1C=C1CCN(C(=O)C(c2ccccc2)c2ccccc2)CC1,8,3500,1900,940,,,
O=C(O)c1ccc(C=C2CCN(C(=O)C34CC5CC(CC(C5)C3)C4)CC2)cc1,44,260,5600,2500,,,
CC(C)(C)OC(=O)N1CCC(Oc2ccc(C(=O)O)cc2)CC1,2,,,,4,12,inhibition [9]: 7.8%
O=C(O)c1ccc(OC2CCN(C(=O)C(c3ccccc3)c3ccccc3)CC2)cc1,,,,,62,58,IC50 [10]: 1300 nM
O=C(O)c1cccc(C=C2CCN(C(=O)C(c3ccccc3)c3ccccc3)CC2)c1,6,,,,49,43,inhibition [9]: 57%
O=C(O)c1ccc(OC2CCN(C(=O)C34CC5CC(CC(C5)C3)C4)CC2)cc1,7,430,,,18,21,
COc1cc(C(=O)O)ccc1C=C1CCN(C(=O)C23CC4CC(CC(C4)C2)C3)CC1,10,1200,,,52,51,
CCC(=O)O[C@H]1CC[C@H]2[C@@H]3CCC4=CC(=O)CC[C@]4(C)[C@H]3CC[C@]12C.O=C(O)Cc1ccc(C=C2CCN(C(=O)C(C3CCCCC3)C3CCCCC3)CC2)c(F)c1,,,,,,,Weight (Rattus norvegicus [11]): 26.4 (mg of prostate) (100g of body weight)-1; inhibition in vivo at 12.2 mg/kg (Rattus norvegicus [12]): 55%
O=C(O)c1ccc(C=C2CCN(C(=O)C(C3CCCCC3)C3CCCCC3)CC2)c(F)c1 [listing 2 of 2 here],,11,,3000,,,IC50 [13]: 1800 nM
O=C(O)Cc1ccc(C=C2CCN(C(=O)C(C3CCCCC3)C3CCCCC3)CC2)c(F)c1 [listing 2 of 2 here],4,,,,,,
COc1cc(C(=O)O)ccc1C=C1CCN(C(=O)C(C2CCCCC2)C2CCCCC2)CC1,5,130,,,55,43,
CC(C)(C)NC(=O)C1CC[C@@]2(C)[C@@H]3CC[C@H]4NC(=O)C=C[C@]4(C)[C@H]3CC[C@]12C.CCC(=O)O[C@H]1CC[C@H]2[C@@H]3CCC4=CC(=O)CC[C@]4(C)[C@H]3CC[C@]12C (stereo partly drawn),,,,,,,inhibition in vivo at 1 mg/kg (Rattus norvegicus [14]): 76%; Weight (Rattus norvegicus [15]): 20.5 (mg of prostate) (100g of body weight)-1
O=C(O)Cc1ccc(C=C2CCN(C(=O)C(C3CCCCC3)C3CCCCC3)CC2)cc1,6,6,,,66,56,
O=C(O)Cc1ccc(C=C2CCN(C(=O)C(c3ccccc3)c3ccccc3)CC2)cc1,,,4500,,,63,IC50 [10]: 75 nM
CCC(=O)O[C@H]1CC[C@H]2[C@@H]3CCC4=CC(=O)CC[C@]4(C)[C@H]3CC[C@]12C.O=C(O)c1ccc(C=C2CCN(C(=O)C(C3CCCCC3)C3CCCCC3)CC2)cc1,,,,,,,Weight (Rattus norvegicus [16]): 31.6 (mg of prostate) (100g of body weight)-1; Weight (Rattus norvegicus [11]): 27.9 (mg of prostate) (100g of body weight)-1; inhibition in vivo at 11.3 mg/kg (Rattus norvegicus [17]): 36%; inhibition in vivo at 11.3 mg/kg (Rattus norvegicus [18]): 49%
O=C(O)c1ccc(C=C2CCN(C(=O)CC(c3ccccc3)c3ccccc3)CC2)cc1,8,1100,1600,880,,,
O=C(O)c1ccc(C=C2CCN(C(=O)C(C3CCCCC3)C3CCCCC3)CC2)cc1 [listing 2 of 2 here],46,,,,51,,
O=C(O)c1cccc(C=C2CCN(C(=O)C(C3CCCCC3)C3CCCCC3)CC2)c1,,,,,35,25,IC50 [10]: 700 nM
O=C(O)c1ccc(C=C2CCN(C(=O)C(c3ccccc3)c3ccccc3)CC2)c(F)c1,2,410,1100,1100,,,
CCC(=O)O[C@H]1CC[C@H]2[C@@H]3CCC4=CC(=O)CC[C@]4(C)[C@H]3CC[C@]12C.O=C(O)c1ccc(C=C2CCN(C(=O)C(C3CCCCC3)C3CCCCC3)CC2)c(F)c1,,,,,,,inhibition in vivo at 11.8 mg/kg (Rattus norvegicus [19]): 47%; Weight (Rattus norvegicus [11]): 28.6 (mg of prostate) (100g of body weight)-1
